Measured values taken from ChEMBL document CHEMBL3244336, “Antitumor agents. 1. 1,4-Bis[(aminoalkyl)amino]-9,10-anthracenediones” (J Med Chem, 1979).
Activity calls are given as the source filed them.

Test system: P388
Assay: Antitumor activity against mouse P388 cells allografted in ip dosed mouse assessed as dose providing 40% increase in life span administered as once each 4 days for 3 total injection
Assay type: functional
Conditions: not given
Procedure, shortened: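 P388 tumor-bearing mice dosed ip, either once as a single dose or once every 4 days for three injections. It was read from regression lines of log dose-response data.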

Structure (SMILES) | Activity [mg/kg]
O=P1(N(CCCl)CCCl)NCCCO1 (stereo unspecified) [CYCLOPHOSPHAMIDE ANHYDROUS] | 142
CN(Cc1cnc2nc(N)nc(N)c2n1)c1ccc(C(=O)N[C@@H](CCC(=O)O)C(=O)O)cc1 [METHOTREXATE] | 102
O=c1[nH]cc(F)c(=O)[nH]1 [FLUOROURACIL] | 70

Test system: P388
Assay: Antitumor activity against mouse P388 cells allografted in mouse assessed as increase of median life span at 200 mg/kg, ip on day 1, 5 and 9 measured up to 60 days relative to control
Assay type: functional
Conditions: route intraperitoneal
Procedure, shortened: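 BDF1 or CDF1 mice inoculated ip with ascitic P388 leukemia cells. Dosing ip on days 1, 5 and 9. Deaths recorded for 60 days; % increase in median life span over controls. "Cures" are survivors/total at 60 days.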

Structure (SMILES) | ILS at 200 mg/kg [%]
CN(C)CCCCCNc1ccc(NCCCCCN(C)C)c2c1C(=O)c1c(O)ccc(O)c1C2=O | 0
CC(C)N(CCNc1ccc(NCCN(C(C)C)C(C)C)c2c1C(=O)c1c(O)ccc(O)c1C2=O)C(C)C | 0
O=C1c2ccccc2C(=O)c2c(NCCN3CCCCC3)ccc(NCCN3CCCCC3)c21 | 27
CC(=O)NCCNc1ccc(NCCNC(C)=O)c2c1C(=O)c1c(O)ccc(O)c1C2=O | 0
CN(C)CCCNc1ccc(NCCCN(C)C)c2c1C(=O)c1ccccc1C2=O | 0
CCCCN(CCCC)CCNc1ccc(NCCN(CCCC)CCCC)c2c1C(=O)c1c(O)ccc(O)c1C2=O | 0
CN(CCNc1ccc(NCCN(C)c2ccccc2)c2c1C(=O)c1c(O)ccc(O)c1C2=O)c1ccccc1 | 0
Cc1ccc2c(c1)C(=O)c1c(NCCN(C)C)ccc(NCCN(C)C)c1C2=O | 0
CCN(CC)CCNc1ccc(NCCN(CC)CC)c2c1C(=O)c1ccccc1C2=O | 40
CCN1CCCC1CNc1ccc(NCC2CCCN2CC)c2c1C(=O)c1c(O)ccc(O)c1C2=O (stereo unspecified) | 45
O=C1c2c(O)ccc(O)c2C(=O)c2c(NCCCN3CCOCC3)ccc(NCCCN3CCOCC3)c21 | 40
CN(C)CCNc1ccc(NCCN(C)C)c2c1C(=O)c1cc(Cl)c(Cl)cc1C2=O | 0
CCN(CC)CCNc1ccc(NCCN(CC)CC)c2c1C(=O)c1c(O)ccc(O)c1C2=O | 88
CN(C)CCCCNc1ccc(NCCCCN(C)C)c2c1C(=O)c1c(O)ccc(O)c1C2=O | 0
O=C1c2c(O)ccc(O)c2C(=O)c2c(NCCN3CCOCC3)ccc(NCCN3CCOCC3)c21 | 0

Test system: not listed separately
Assay: Therapeutic index, ratio of MTD for mouse P388 cells allografted ip dosed mouse to MED for mouse P388 cells allografted in ip dosed mouse administered as single dose
Assay type: organism-based
Conditions: in vivo, read-out: TI
Procedure, shortened: (§1)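 Therapeutic index is MTD/MED for ip dosing, either single or once every 4 days ×3. MTD is the 10% lethal dose in normal mice over 21 days. MED is the dose giving a 40% life-span increase in P388-bearing mice. Both come from log dose-response regression lines.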

Structure (SMILES) | selectivity ratio
O=P1(N(CCCl)CCCl)NCCCO1 (stereo unspecified) [CYCLOPHOSPHAMIDE ANHYDROUS] | 13
CN(Cc1cnc2nc(N)nc(N)c2n1)c1ccc(C(=O)N[C@@H](CCC(=O)O)C(=O)O)cc1 [METHOTREXATE] | 4
O=c1[nH]cc(F)c(=O)[nH]1 [FLUOROURACIL] | 3

Test system: B16
Assay: Antitumor activity against mouse B16 cells allografted in BDF1 mouse assessed as disease cure at 50 mg/kg, ip on day 1 to 9 measured up to 80 days
Assay type: functional, organism-based
Parameters: dose 50 mg/kg
Conditions: not given
Procedure, shortened: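 BDF1 mice implanted ip with homogenate from 0.05 g of B16 tumor, then dosed ip on days 1-9. Deaths recorded for 80 days; "cures" scored as survivors/total at 80 days.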

Structure (SMILES) | Activity
CN(C)CCCCCNc1ccc(NCCCCCN(C)C)c2c1C(=O)c1c(O)ccc(O)c1C2=O | inactive
CC(C)N(CCNc1ccc(NCCN(C(C)C)C(C)C)c2c1C(=O)c1c(O)ccc(O)c1C2=O)C(C)C | inactive
CC(=O)NCCNc1ccc(NCCNC(C)=O)c2c1C(=O)c1c(O)ccc(O)c1C2=O | inactive
CCCCN(CCCC)CCNc1ccc(NCCN(CCCC)CCCC)c2c1C(=O)c1c(O)ccc(O)c1C2=O | inactive
CN(CCNc1ccc(NCCN(C)c2ccccc2)c2c1C(=O)c1c(O)ccc(O)c1C2=O)c1ccccc1 | inactive
CCN1CCCC1CNc1ccc(NCC2CCCN2CC)c2c1C(=O)c1c(O)ccc(O)c1C2=O (stereo unspecified) | inactive
O=C1c2c(O)ccc(O)c2C(=O)c2c(NCCCN3CCOCC3)ccc(NCCCN3CCOCC3)c21 | inactive
CN(C)CCCCNc1ccc(NCCCCN(C)C)c2c1C(=O)c1c(O)ccc(O)c1C2=O | inactive

Test system: P388
Assay: Antitumor activity against mouse P388 cells allografted in ip dosed mouse assessed as minimum effective dose administered as once each 4 days for 3 total injection
Assay type: functional
Conditions: 96 h, read-out: MED
Procedure, shortened: (§2)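 Drug given ip to P388 tumor-bearing mice, either once as a single dose or once each 4 days for three injections. Minimum effective dose defined as the dose giving 40% increase in life span over control, read from regression lines of log dose-response data.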

Structure (SMILES) | minimal effective dose [mg/kg]
O=P1(N(CCCl)CCCl)NCCCO1 (stereo unspecified) [CYCLOPHOSPHAMIDE ANHYDROUS] | 12
CN(Cc1cnc2nc(N)nc(N)c2n1)c1ccc(C(=O)N[C@@H](CCC(=O)O)C(=O)O)cc1 [METHOTREXATE] | 1.5
O=c1[nH]cc(F)c(=O)[nH]1 [FLUOROURACIL] | 11.4

Test system: P388
Assay: Antitumor activity against mouse P388 cells allografted in mouse assessed as disease cure at 200 mg/kg, ip on day 1, 5 and 9 measured up to 60 days
Assay type: functional, organism-based
Parameters: dose 200 mg/kg
Conditions: not given
Procedure, shortened: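 BDF1 or CDF1 mice inoculated ip with ascitic P388 leukemia cells, dosed ip on days 1, 5 and 9. Deaths recorded for 60 days; "cures" taken as number of survivors/total at 60 days.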

Structure (SMILES) | Activity
CN(C)CCCCCNc1ccc(NCCCCCN(C)C)c2c1C(=O)c1c(O)ccc(O)c1C2=O | inactive
CC(C)N(CCNc1ccc(NCCN(C(C)C)C(C)C)c2c1C(=O)c1c(O)ccc(O)c1C2=O)C(C)C | inactive
O=C1c2ccccc2C(=O)c2c(NCCN3CCCCC3)ccc(NCCN3CCCCC3)c21 | inactive
CCCCN(CCCC)CCNc1ccc(NCCN(CCCC)CCCC)c2c1C(=O)c1c(O)ccc(O)c1C2=O | inactive
CN(CCNc1ccc(NCCN(C)c2ccccc2)c2c1C(=O)c1c(O)ccc(O)c1C2=O)c1ccccc1 | inactive
Cc1ccc2c(c1)C(=O)c1c(NCCN(C)C)ccc(NCCN(C)C)c1C2=O | inactive
CCN(CC)CCNc1ccc(NCCN(CC)CC)c2c1C(=O)c1ccccc1C2=O | inactive
CCN1CCCC1CNc1ccc(NCC2CCCN2CC)c2c1C(=O)c1c(O)ccc(O)c1C2=O (stereo unspecified) | inactive
O=C1c2c(O)ccc(O)c2C(=O)c2c(NCCCN3CCOCC3)ccc(NCCCN3CCOCC3)c21 | inactive
CN(C)CCNc1ccc(NCCN(C)C)c2c1C(=O)c1cc(Cl)c(Cl)cc1C2=O | inactive
CN(C)CCCCNc1ccc(NCCCCN(C)C)c2c1C(=O)c1c(O)ccc(O)c1C2=O | inactive
O=C1c2c(O)ccc(O)c2C(=O)c2c(NCCN3CCOCC3)ccc(NCCN3CCOCC3)c21 | inactive

Test system: not listed separately
Assay: Therapeutic index, ratio of MTD for mouse P388 cells allografted ip dosed mouse to MED for mouse P388 cells allografted in ip dosed mouse administered as once each 4 days for 3 total injection
Assay type: organism-based
Conditions: in vivo, read-out: TI
Procedure, shortened: as §1

Structure (SMILES) | selectivity ratio at 96 h
O=P1(N(CCCl)CCCl)NCCCO1 (stereo unspecified) [CYCLOPHOSPHAMIDE ANHYDROUS] | 8
CN(Cc1cnc2nc(N)nc(N)c2n1)c1ccc(C(=O)N[C@@H](CCC(=O)O)C(=O)O)cc1 [METHOTREXATE] | 11
O=c1[nH]cc(F)c(=O)[nH]1 [FLUOROURACIL] | 4

Test system: P388
Assay: Antitumor activity against mouse P388 cells allografted in ip dosed mouse assessed as minimum effective dose administered as single dose
Assay type: functional
Conditions: read-out: MED
Procedure, shortened: as §2

Structure (SMILES) | minimal effective dose [mg/kg]
O=P1(N(CCCl)CCCl)NCCCO1 (stereo unspecified) [CYCLOPHOSPHAMIDE ANHYDROUS] | 26.3
CN(Cc1cnc2nc(N)nc(N)c2n1)c1ccc(C(=O)N[C@@H](CCC(=O)O)C(=O)O)cc1 [METHOTREXATE] | 27.9
O=c1[nH]cc(F)c(=O)[nH]1 [FLUOROURACIL] | 88

Test system: B16
Assay: Antitumor activity against mouse B16 cells allografted in BDF1 mouse assessed as increase of median life span at 50 mg/kg, ip on day 1 to 9 measured up to 80 days relative to control
Assay type: functional
Conditions: route intraperitoneal
Procedure, shortened: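 BDF1 mice implanted ip with a homogenate from 0.05 g of B16 tumor. Test agent given ip on days 1-9. Deaths recorded for 80 days. Result is % increase in median life span over untreated controls. "Cures" are survivors/total at 80 days.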

Structure (SMILES) | ILS at 50 mg/kg [%]
CN(C)CCCCCNc1ccc(NCCCCCN(C)C)c2c1C(=O)c1c(O)ccc(O)c1C2=O | 0
CC(C)N(CCNc1ccc(NCCN(C(C)C)C(C)C)c2c1C(=O)c1c(O)ccc(O)c1C2=O)C(C)C | 0
CC(=O)NCCNc1ccc(NCCNC(C)=O)c2c1C(=O)c1c(O)ccc(O)c1C2=O | 0
CN(C)CCCNc1ccc(NCCCN(C)C)c2c1C(=O)c1ccccc1C2=O | 0
CCCCN(CCCC)CCNc1ccc(NCCN(CCCC)CCCC)c2c1C(=O)c1c(O)ccc(O)c1C2=O | 0
CN(CCNc1ccc(NCCN(C)c2ccccc2)c2c1C(=O)c1c(O)ccc(O)c1C2=O)c1ccccc1 | 0
CCN1CCCC1CNc1ccc(NCC2CCCN2CC)c2c1C(=O)c1c(O)ccc(O)c1C2=O (stereo unspecified) | 30
O=C1c2c(O)ccc(O)c2C(=O)c2c(NCCCN3CCOCC3)ccc(NCCCN3CCOCC3)c21 | 0
CCN(CC)CCNc1ccc(NCCN(CC)CC)c2c1C(=O)c1c(O)ccc(O)c1C2=O | 38
CN(C)CCCCNc1ccc(NCCCCN(C)C)c2c1C(=O)c1c(O)ccc(O)c1C2=O | 0

Test system: not listed separately
Assay: Toxicity in […] assessed as maximum tolerated dose administered as once each 4 days for 3 total injection
Assay type: organism-based, P388
Conditions: mouse, in vivo, ip

Structure (SMILES) | MTD at 96 h [mg/kg]
O=P1(N(CCCl)CCCl)NCCCO1 (stereo unspecified) [CYCLOPHOSPHAMIDE ANHYDROUS] | 100
CN(Cc1cnc2nc(N)nc(N)c2n1)c1ccc(C(=O)N[C@@H](CCC(=O)O)C(=O)O)cc1 [METHOTREXATE] | 17.5
O=c1[nH]cc(F)c(=O)[nH]1 [FLUOROURACIL] | 48

Test system: not listed separately
Assay: Toxicity in […] assessed as maximum tolerated dose administered as single dose
Assay type: organism-based, P388
Conditions: mouse, in vivo, ip

Structure (SMILES) | MTD [mg/kg]
O=P1(N(CCCl)CCCl)NCCCO1 (stereo unspecified) [CYCLOPHOSPHAMIDE ANHYDROUS] | 350
CN(Cc1cnc2nc(N)nc(N)c2n1)c1ccc(C(=O)N[C@@H](CCC(=O)O)C(=O)O)cc1 [METHOTREXATE] | 108
O=c1[nH]cc(F)c(=O)[nH]1 [FLUOROURACIL] | 280
